Source: PubChem BioAssay
Granule exo inh: LAMP-1 surface exposure blockers, TALL-104 cells – cell-based, flow cytometry, MLPCN library, primary screen. inhibition, % at 10 µM. actives 0.66% (n = 360,000). TALL-104 LAMP-1 surface exposure; cells stimulated with thapsigargin and PMA;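 active means inhibition above about 55%, limit read from the data; inconclusive means no clear call, values can overlap the other calls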
EP2 antag: human EP2 receptor antagonists, primary screen, TR-FRET cAMP, C6 glioma cells; Prostaglandin E2 receptor EP2 subtype (Homo sapiens), P43116; C6 glioma cells expressing human EP2; cells stimulated with saturating PGE2; inhibition, % at 25 µM; actives 0.52% (n = 260,000);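 active means percent inhibition above 40 after rounding to a whole number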;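 further: rat C6 glioma host cells with rolipram phosphodiesterase inhibitor present; the protocol text gives 20 µM as final concentration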
Target sequence (P43116 whole entry, looked up): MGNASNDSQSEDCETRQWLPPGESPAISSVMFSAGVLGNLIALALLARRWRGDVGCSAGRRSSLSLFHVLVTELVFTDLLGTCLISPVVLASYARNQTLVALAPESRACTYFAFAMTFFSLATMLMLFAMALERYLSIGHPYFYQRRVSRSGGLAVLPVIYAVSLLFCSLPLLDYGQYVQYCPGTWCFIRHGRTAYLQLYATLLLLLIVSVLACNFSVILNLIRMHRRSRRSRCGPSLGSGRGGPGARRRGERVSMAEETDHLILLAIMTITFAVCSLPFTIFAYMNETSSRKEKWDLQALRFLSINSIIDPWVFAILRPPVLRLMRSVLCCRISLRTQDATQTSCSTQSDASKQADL
EP2 mod: EP2 receptor modulators, cAMP readout, primary screen, cell-based, HTRF cAMP, PGE2 stimulation; Prostaglandin E2 receptor EP2 subtype (Homo sapiens), P43116; EP2-expressing cells, cAMP HTRF FRET, PGE2 co-stimulation; induction, % at 25 µM; actives 0.83% (n = 260,000);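 active means compounds whose cAMP rise, as percent of the full-agonist control response, exceeds 60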;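 further: rat C6 glioma line stably carrying human EP2 under a CMV promoter; the protocol text gives 20 µM as final concentration; 100% = response of wells given 1 µM PGE2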
MC4R ag barr: MC4R agonists recruiting beta-arrestin, primary screen, cell-based, luminescence, agonist arm of biased-ligand search; AID 540308, 2011; U2OS MC4R beta-arrestin complementation; percent of melanotan II response, DMSO zero; activation, % at 8.9 µM; actives 0.98% (n = 360,000);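 active means activation above a per-plate cutoff, the mean activation of sample wells on that plate plus 3 SD, cut at about 8% in these data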
T cell modulator: modulators of CD8 T cell-vesicle binding, primary screen, mouse 2C CD8+ T cells, flow cytometry; actives 0.068% (n = 330,000); response (vesicle binding), % at 7 µM; 2C CD8+ T cell-vesicle binding; active compounds read low;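 active means response, share of CD8 T cells binding vesicles, and their 90th percentile fluorescence all below set limits, cut at about 80% in these data, passing the limit was not always enough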;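 further: values below 100% mean blocked vesicle binding to the CD8+ T cells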
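Read-out – percent CD8+ FL2 mean versus row control · System – murine 2C transgenic CD8+ T lymphocytes · Times – 1.5 h cell–vesicle binding at 37 °C, then 20 min icy labelling · Control set – naked vesicles low, QL9 vesicles with vehicle high · Detection – cytometric PE anti-B7-1 and Alexa647 anti-CD8 signals after 1% paraformaldehyde fixation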
MC4R antag cAMP: MC4R antagonists of cAMP signaling, primary screen, cell-based, TR-FRET, antagonist arm of biased-ligand search. MC4R-expressing cells, MTII-stimulated cAMP, LANCE TR-FRET. inhibition, % at 6.5 µM. actives 0.48% (n = 360,000);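 active means inhibition above its plate's cutoff, the mean of tested wells on that plate plus 3 SD, cut at about 29% in these data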;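 further: 0% = Melanotan II alone and 100% = Melanotan II plus saturating MCL0020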
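System: U2OS cells stably expressing human melanocortin 4 receptor (MC4R). Reagent: Melanotan II challenge after compound preincubation. Doses: 6.5 µM. Times: 30-min compound, 1-h challenge, 1-h detection, room temperature. Measured by: TR-FRET with Eu-cAMP and labeled anti-cAMP, 671 nm. Replicates: singlicate.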
Granule exo CP1: inhibitors of lytic granule exocytosis, confirmation, TALL-104 cells, flow cytometry, Cherry Pick01; AID 651954, 2012; actives 11% (n = 1,500); LAMP-1 externalization; stimulated with PMA plus thapsigargin; shares compounds with Granule exo inh; inhibition, % at 10 µM; in the data active means inhibition above about 60%;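 further: 0% = stimulated vehicle wells and 100% = unstimulated wells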
* hit, by the source's call; i = inactive; u = inconclusive; x = no result shown. This is a sample that favours compounds with a hit; in the whole collection about 2.6% have one here.

SMILES	Granule exo inh	EP2 antag	EP2 mod	MC4R ag barr	T cell modulator	MC4R antag cAMP	Granule exo CP1
Cc1ccc2nc(N(CCCN(C)C)C(=O)c3cc(-c4cccs4)nc4ccccc34)sc2c1	72*	x	x	9.2*	303	5	40
O=C(COC(=O)c1ccccc1Nc1ccccc1)c1ccccc1	0	6	23	1	577	8	x
CN1CCCCC1CCN1c2ccccc2Sc2ccc(S(C)=O)cc21 (stereo not drawn)	3	18	x	2	258	-7	x
Clc1ccc(-c2c(C3=NCCCN3)nnn2-c2ccc(Cl)cc2)cc1	56*	12	-32	-1	150	-3	-3
Cc1ccc(C(=O)NCCN2CCOCC2)c(Cl)c1	56*	x	x	0	487	-3	-13
COC(=O)[C@H](Cc1ccccc1)NC(=O)NCCc1ccc(S(N)(=O)=O)cc1	-1	5	1	-2	344	1	x
Cc1ccnc(Nc2nc(-c3ccc(O)c(O)c3)cs2)c1	72*	x	x	0	89	-4	-12
CC(C)Cc1ccc(C(C)/C=C2/CCC(CN3CCCCC3)C2=O)cc1 (stereo not drawn)	48	x	x	2	x	17	x
COc1ccc(C(CCNCc2ccc(N(C)C)cc2)C(C)C)cc1 (stereo not drawn)	69*	13	10	2	353	0	-13
COCCNc1nnc(SCC(=O)Nc2sc3c(c2C(=O)c2ccccc2)CCCC3)s1	7	3	10	0	406	8	x
CC1(C)Cc2cccc(OCC(=O)NCCc3ccccc3)c2O1	3	x	x	1	232	3	x
Cc1ccc(/C=C/C(=O)O)cc1S(=O)(=O)N(C)CCO	-1	7	24	0	220	5	x
CCN(CC)Cc1ccc(NC(=O)c2sc3cc(Cl)ccc3c2Cl)cc1	81*	9	-21	-1	200	-2	24
COC(=O)[C@]12CCCCC=C1N(Cc1cccc3ccccc13)C(=O)[C@H](CC(=O)NCc1ccc(OC)c(OC)c1)C2	70*	x	x	x	x	x	97*
Cc1ccc(/C=N/NC(=O)c2nnn(-c3nonc3N)c2CSc2ccccc2)s1	0	x	x	2	544	0	x
CCc1ccccc1NC(=O)CNC(=O)c1ccc(-n2cncn2)c([N+](=O)[O-])c1	66*	x	x	-2	i	5	-2
O=C(Nc1ccccc1N1CCCCC1)c1cccc(OC(F)F)c1	99*	x	x	0	157	13	-14
COc1cc(C(C)=O)ccc1OCCN1CCC(Cc2ccccc2)CC1	56*	1	-32	-2	909	-2	-13
CC(=O)c1ccc(-c2cc([C@H]3[C@H]4C=CC[C@@H](C)[C@@H]4C(=O)N3Cc3ccccc3)ccc2F)cc1	58*	11	16	-2	242	-1	-14
CCCCSCCCNC(=O)c1ccc(CS(=O)(=O)c2ccccc2OC)o1	94*	x	x	-3	284	3	-13
CCn1c2ccccc2c2cc(NC(=O)c3ccc(=O)oc3)ccc21	78*	10	-20	5	235	10	-4
CCOc1ccc2[nH]c3c(N4CCc5ccccc5C4)ncnc3c2c1	97*	44*	-52	-2	269	-6	98*
Cc1ccc2cc(CN(Cc3ccc4c(c3)OCO4)Cc3nnnn3C3CCCCC3)c(=O)[nH]c2c1	x	12	54	x	x	x	x
COc1ccc2nc(NC(=O)C3CCCN(S(=O)(=O)c4cccc5nonc45)C3)sc2c1 (stereo not drawn)	-3	13	13	0	163	13	x
COc1ccc([N+](=O)[O-])cc1Nc1c2ccccc2nc2ccccc12	73*	x	x	0	255	-18	73*
SMILES	Granule exo inh	EP2 antag	EP2 mod	MC4R ag barr	T cell modulator	MC4R antag cAMP	Granule exo CP1
O=C(O)CSc1cc(C(F)(F)F)nc(-c2ccccn2)n1	-2	13	-2	-1	288	-3	x
CCOC(=O)c1c(CN2CCN(C)CC2)n(-c2ccccc2)c2cc(Br)c(O)cc12	59*	6	-10	2	194	4	-6
COC(=O)N/N=C/c1ccc(-c2ccc(Cl)cc2Cl)o1	5	8	-8	0	172	0	x
Cc1ccc(C(=O)NCCc2ccc(S(=O)(=O)N3CCCC3)cc2)cc1	64*	6	9	0	146	10	-4
Clc1ccc(CNC2CCN(Cc3ccccc3)CC2)cc1	67*	x	x	-1	183	3	-11
CN1C(=O)C(CCC(=O)O)NC1=S (stereo not drawn)	-1	7	-10	-2	146	-4	x
Cc1csc(NC(=O)c2cc(=O)[nH]c3ccc(S(=O)(=O)N4CCOCC4)cc23)n1	-4	8	-2	-1	403	0	x
CSc1ncc(Cl)c(C(=O)Nc2cccnc2)n1	79*	x	x	1	x	5	-4
CCOc1cc(/C=C2\SC(=NC)N(C)C2=O)cc(Cl)c1OC(C)=O	15	x	x	0	233	11	x
COc1ccccc1CCNC(=O)c1cc(-c2ccccn2)nc2ccc(Br)cc12	x	9	11	x	232	x	x
Cc1ccccc1Oc1nc2ccccc2n2cnnc12	8	4	-10	0	206	-3	x
CCOc1ccc(S(=O)(=O)N2CCc3ccccc3C2)cc1	-6	6	-13	-2	285	0	x
Cc1cc(NCc2ccccc2)n2ncc(-c3ccccc3)c2n1	58*	x	x	1	201	4	-11
CSc1nnc(-c2ccc([N+](=O)[O-])cc2)o1	2	4	18	0	187	3	x
COc1ccc(/C=C/C(=O)NCc2nc3ccccc3[nH]2)cc1OC	1	6	-16	-1	208	4	x
Cc1ccc(NC(=O)c2cc(N3C(=O)CCC3=O)ccc2N2CCOCC2)cc1	1	8	-20	-1	273	25	x
